ChEMBL document CHEMBL2384911 (Bioorg Med Chem, 2013)
The source made the active and inactive calls. No cut-off for these calls is given here.

Assays:
Rattus norvegicus = experiment: AUC (0 to 48 hrs) in Sprague-Dawley rat assessed as N-[4-Methyl-3-[[4-(3-pyridinyl)-2-pyrimidinyl]amino]-phenyl]-4-(1-piperazinylmethyl)benzamide at 1 mg/kg, iv administered as bolus dose; assay type: ADME, organism-based, Plasma; parameters: time < 48 hr, dose 1 mg/kg, route intravenous; conditions: in vivo
Method in brief: (§1)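 Single IV bolus into femoral vein, 1 mg/kg in 0.5 mL/kg vehicle (30% NMP, 70% PEG200). Serial blood samples taken from femoral artery for up to 48 h, stored at −20 °C. Proteins precipitated with CH3CN containing internal standard, then LC/MS/MS with ESI; LLOQ 0.4 ng mL. Parameters from non-compartmental analysis.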

in vivo = conditions: Sprague-Dawley, rat, plasma, iv, 1 mg/kg
[1] = AUC (0 to 48 hrs) in Sprague-Dawley rat at 1 mg/kg, iv administered as bolus dose; assay type: ADME, organism-based; parameters: time < 48 hr, dose 1 mg/kg, route intravenous; conditions: plasma; method in brief: as §1
Liver microsomes [2] = experiment: Metabolic stability in rat liver microsomes assessed as compound remaining by capillary-HPLC/MS analysis; assay type: ADME, Microsome
Method in brief: (§2)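 Parent compound added from 2 mM DMSO stock to liver microsomes (20 mg protein/mL) in 100 mM phosphate buffer pH 7.4 with alamethicin and UDPGA. Pre-incubated 3 min at 37 °C, started with NADPH-regenerating system, run up to 60 min at 37 °C. Stopped with ice-cold CH3CN, centrifuged, diluted, analysed by capillary-HPLC/MS; peak areas not corrected for response factors.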

Liver microsomes [3] = experiment: Metabolic stability in human liver microsomes assessed as compound remaining by capillary-HPLC/MS analysis; assay type: ADME, Microsome; method in brief: as §2
Bcr/Abl fusion protein [4] = biological target: T1, Bcr/Abl fusion protein (Homo sapiens, UniProt P00519); experiment: Inhibition of human BCR-ABL1 autophosphorylation expressed in mouse BA/F3 cells by ELISA; assay type: cell-based, BaF3
T1 sequence (P00519 whole entry, the tested form may be a part): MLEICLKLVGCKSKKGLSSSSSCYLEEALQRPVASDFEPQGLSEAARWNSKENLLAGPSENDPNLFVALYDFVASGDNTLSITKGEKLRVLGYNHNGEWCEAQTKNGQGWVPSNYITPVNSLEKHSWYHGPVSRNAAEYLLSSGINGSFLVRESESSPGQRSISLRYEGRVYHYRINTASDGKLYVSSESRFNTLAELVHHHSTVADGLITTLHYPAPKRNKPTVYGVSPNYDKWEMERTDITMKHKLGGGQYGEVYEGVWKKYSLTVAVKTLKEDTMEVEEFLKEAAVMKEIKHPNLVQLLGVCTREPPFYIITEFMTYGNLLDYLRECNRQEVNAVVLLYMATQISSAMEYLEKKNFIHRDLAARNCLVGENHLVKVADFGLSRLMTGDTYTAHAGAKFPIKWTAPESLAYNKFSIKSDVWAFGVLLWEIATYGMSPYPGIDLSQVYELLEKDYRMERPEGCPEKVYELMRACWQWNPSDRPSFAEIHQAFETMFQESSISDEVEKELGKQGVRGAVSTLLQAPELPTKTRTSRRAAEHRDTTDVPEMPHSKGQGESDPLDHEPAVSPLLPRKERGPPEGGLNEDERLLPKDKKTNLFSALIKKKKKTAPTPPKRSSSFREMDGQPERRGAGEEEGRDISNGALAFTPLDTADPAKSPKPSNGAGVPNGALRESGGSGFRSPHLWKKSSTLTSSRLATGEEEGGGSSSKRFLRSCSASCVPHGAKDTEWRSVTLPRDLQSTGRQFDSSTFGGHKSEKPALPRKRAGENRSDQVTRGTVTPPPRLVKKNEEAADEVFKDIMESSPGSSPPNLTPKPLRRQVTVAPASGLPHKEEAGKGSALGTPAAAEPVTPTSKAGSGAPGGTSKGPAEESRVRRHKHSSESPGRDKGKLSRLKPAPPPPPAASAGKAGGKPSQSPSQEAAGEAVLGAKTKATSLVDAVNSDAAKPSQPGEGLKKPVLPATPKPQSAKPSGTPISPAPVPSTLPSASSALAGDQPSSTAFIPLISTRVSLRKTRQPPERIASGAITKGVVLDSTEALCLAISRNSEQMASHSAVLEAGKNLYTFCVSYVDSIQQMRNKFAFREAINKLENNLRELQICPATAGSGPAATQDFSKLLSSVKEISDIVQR
T1 sequence (P11274 whole entry, further chain, the tested form may be a part): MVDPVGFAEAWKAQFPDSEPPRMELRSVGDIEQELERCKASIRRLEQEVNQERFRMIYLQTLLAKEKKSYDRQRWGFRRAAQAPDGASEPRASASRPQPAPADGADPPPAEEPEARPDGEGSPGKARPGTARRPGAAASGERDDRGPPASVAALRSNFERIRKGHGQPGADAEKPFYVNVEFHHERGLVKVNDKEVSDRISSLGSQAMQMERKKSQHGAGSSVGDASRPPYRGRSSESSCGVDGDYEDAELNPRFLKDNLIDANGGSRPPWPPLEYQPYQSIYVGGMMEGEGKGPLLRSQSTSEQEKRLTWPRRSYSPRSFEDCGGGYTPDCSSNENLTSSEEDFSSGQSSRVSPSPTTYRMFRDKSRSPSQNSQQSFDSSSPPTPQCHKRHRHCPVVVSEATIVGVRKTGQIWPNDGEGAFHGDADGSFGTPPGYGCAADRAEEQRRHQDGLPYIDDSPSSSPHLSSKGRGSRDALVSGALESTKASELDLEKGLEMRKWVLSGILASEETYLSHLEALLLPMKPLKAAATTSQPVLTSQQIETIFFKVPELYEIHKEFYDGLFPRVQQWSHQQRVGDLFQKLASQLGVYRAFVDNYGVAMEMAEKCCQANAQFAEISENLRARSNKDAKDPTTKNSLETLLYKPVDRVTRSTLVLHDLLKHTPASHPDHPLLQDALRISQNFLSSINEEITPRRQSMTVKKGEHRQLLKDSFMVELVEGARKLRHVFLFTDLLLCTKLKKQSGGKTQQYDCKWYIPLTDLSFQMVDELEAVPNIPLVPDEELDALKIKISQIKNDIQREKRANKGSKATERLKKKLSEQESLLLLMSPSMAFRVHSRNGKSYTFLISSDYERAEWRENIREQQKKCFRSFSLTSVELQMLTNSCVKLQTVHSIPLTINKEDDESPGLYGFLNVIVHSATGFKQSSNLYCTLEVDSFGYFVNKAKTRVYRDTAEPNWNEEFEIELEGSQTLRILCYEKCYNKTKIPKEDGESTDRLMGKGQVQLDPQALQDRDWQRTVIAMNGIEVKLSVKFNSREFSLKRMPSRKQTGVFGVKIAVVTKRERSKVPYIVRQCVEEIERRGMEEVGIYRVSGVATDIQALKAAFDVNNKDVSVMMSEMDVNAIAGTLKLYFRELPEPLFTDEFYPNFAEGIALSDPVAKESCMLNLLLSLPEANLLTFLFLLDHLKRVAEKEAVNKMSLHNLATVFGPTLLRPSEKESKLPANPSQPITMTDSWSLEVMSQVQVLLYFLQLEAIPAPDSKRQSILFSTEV

Bcr/Abl fusion protein [5] = biological target: T1, Bcr/Abl fusion protein; experiment: Inhibition of human BCR-ABL1 (unknown origin) expressed in mouse 32D cells; assay type: cell-based
[6] = biological target: Mast/stem cell growth factor receptor Kit (Homo sapiens, UniProt P10721, K642E); experiment: Inhibition of KIT K642E mutant autophosphorylation (unknown origin) expressed in human GIST882 cells by ELISA; assay type: cell-based
Sequence of Mast/stem cell growth factor receptor Kit (P10721 26-976 K642E limits assumed): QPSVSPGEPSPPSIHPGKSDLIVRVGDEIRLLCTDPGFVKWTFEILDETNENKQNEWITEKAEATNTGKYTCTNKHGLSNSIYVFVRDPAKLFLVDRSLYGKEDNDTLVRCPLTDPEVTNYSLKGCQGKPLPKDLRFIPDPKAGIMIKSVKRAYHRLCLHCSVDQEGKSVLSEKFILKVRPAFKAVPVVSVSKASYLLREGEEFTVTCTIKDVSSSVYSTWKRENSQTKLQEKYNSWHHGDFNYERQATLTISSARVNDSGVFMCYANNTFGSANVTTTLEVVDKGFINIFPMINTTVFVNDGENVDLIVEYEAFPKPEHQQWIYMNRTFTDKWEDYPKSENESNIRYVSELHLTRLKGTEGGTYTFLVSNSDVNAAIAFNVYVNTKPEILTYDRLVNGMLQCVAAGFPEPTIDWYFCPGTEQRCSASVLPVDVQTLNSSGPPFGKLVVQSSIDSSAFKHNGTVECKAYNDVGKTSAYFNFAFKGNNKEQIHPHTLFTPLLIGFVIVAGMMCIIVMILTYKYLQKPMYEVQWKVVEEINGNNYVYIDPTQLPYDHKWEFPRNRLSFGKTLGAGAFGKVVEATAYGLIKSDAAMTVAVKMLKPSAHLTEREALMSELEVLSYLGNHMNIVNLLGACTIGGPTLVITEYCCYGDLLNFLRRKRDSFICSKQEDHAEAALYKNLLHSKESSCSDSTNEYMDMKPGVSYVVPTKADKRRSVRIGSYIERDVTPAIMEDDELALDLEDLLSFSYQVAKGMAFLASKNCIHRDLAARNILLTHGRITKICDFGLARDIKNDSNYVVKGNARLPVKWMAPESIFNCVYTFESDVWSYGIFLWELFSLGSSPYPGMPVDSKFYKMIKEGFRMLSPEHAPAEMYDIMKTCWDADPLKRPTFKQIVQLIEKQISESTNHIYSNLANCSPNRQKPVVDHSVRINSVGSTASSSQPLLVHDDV

Bcr/Abl fusion protein [7] = biological target: T1, Bcr/Abl fusion protein; experiment: Inhibition of human BCR-ABL1 expressed in mouse BA/F3 cells assessed as cell growth inhibition by ATP-depletion assay; assay type: cell-based, BaF3
[8] = tested on: Mast/stem cell growth factor receptor Kit (Homo sapiens), P10721 [K642E]; experiment: Inhibition of KIT K642E mutant autophosphorylation (unknown origin) expressed in human GIST882 cells at < 3000 nM by ELISA; assay type: cell-based
Sequence of Mast/stem cell growth factor receptor Kit (Homo sapiens), P10721 [K642E] (P10721 whole entry K642E, the tested form may be a part): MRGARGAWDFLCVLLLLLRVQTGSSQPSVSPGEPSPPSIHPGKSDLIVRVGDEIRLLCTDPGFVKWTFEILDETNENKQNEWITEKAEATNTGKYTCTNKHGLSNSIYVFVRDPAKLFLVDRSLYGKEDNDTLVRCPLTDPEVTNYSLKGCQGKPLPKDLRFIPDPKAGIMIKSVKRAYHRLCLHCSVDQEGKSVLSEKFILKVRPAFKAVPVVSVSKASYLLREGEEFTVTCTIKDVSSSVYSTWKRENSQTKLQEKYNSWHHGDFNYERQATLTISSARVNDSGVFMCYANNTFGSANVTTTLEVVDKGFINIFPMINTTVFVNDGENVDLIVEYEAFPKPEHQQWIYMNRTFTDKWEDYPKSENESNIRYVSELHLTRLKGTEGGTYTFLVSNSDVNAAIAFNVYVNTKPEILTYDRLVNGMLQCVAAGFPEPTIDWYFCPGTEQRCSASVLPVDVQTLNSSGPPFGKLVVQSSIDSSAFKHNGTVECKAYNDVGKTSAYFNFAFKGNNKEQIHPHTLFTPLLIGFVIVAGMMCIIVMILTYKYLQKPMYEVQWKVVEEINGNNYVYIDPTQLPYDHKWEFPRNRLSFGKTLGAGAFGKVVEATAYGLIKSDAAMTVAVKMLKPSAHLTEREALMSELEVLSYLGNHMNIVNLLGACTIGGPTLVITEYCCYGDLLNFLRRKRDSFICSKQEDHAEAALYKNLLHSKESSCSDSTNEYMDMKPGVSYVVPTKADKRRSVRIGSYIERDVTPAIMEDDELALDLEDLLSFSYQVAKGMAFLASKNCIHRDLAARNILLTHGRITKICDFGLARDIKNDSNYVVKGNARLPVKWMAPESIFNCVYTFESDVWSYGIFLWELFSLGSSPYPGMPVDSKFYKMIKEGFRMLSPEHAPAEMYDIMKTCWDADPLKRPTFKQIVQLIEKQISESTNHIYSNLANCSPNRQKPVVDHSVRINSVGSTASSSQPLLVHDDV

[9] = biological target: Bcr/Abl fusion protein (Homo sapiens) (UniProt P00519+P11274); experiment: Inhibition of human BCR-ABL1 autophosphorylation expressed in mouse BA/F3 cells at < 3000 nM by ELISA; assay type: cell-based; conditions: BaF3
Sequence of Bcr/Abl fusion protein (Homo sapiens) (P00519 whole entry, looked up, the tested form may be a part): as the sequence (P00519 whole entry, the tested form may be a part) above
Sequence of Bcr/Abl fusion protein (Homo sapiens) (P11274 whole entry, looked up, the tested form may be a part): as the sequence (P11274 whole entry, further chain, the tested form may be a part) above

Row | Structure (SMILES) | AUC (Rattus norvegicus) [µM·h] | AUC (in vivo) [µM·h] | AUC(0-t) at 48 h [1] [µM·h] | Stability (Liver microsomes [2]) [%] | Stability (Liver microsomes [3]) [%] | inhibition [8] | inhibition [9] | further results
1 | [2H]C([2H])([2H])N1CCN(Cc2ccc(C(=O)Nc3ccc(C)c(Nc4nccc(-c5cccnc5)n4)c3)cc2)CC1 | 0.011 | 1.85 | 1.15 | 80.9 | 81.9 |  |  | 
2 | Cc1ccc(NC(=O)c2ccc(CN3CCNCC3)cc2)cc1Nc1nccc(-c2cccnc2)n1 |  |  |  |  |  |  |  | IC50 (Bcr/Abl fusion protein [4]): 2.23 µM; IC50 (Bcr/Abl fusion protein [5]): 0.512 µM; IC50 [6]: 0.342 µM; IC50 (Bcr/Abl fusion protein [7]): 1.56 µM
3 | Cc1ccc(NC(=O)c2ccc(CN3CCN(C)C(=O)C3)cc2)cc1Nc1nccc(-c2cccnc2)n1 |  |  |  |  |  | inactive | inactive | 
4 | CC(=O)N1CCN(Cc2ccc(C(=O)Nc3ccc(C)c(Nc4nccc(-c5cccnc5)n4)c3)cc2)CC1 |  |  |  |  |  | inactive | inactive | 
5 | Cc1ccc(NC(=O)c2ccc(CN3CCN(C=O)CC3)cc2)cc1Nc1nccc(-c2cccnc2)n1 |  |  |  |  |  | inactive | inactive | 
6 | Cc1ccc(NC(=O)c2ccc(CN3CCN(C)CC3)cc2)cc1Nc1nccc(-c2cccnc2)n1 [IMATINIB] | 0.0339 | 1.97 | 1.42 | 77.2 | 67.3 |  |  | 
